Experimental data pooled from the literature.

SMILES	test system	conditions	quantity	result
CC(C)(Nc1nc(-c2ccccn2)nc2ccccc12)c1ccccn1	female BALB/c mouse, plasma	intravenous, 1 mg/kg, 15 min	concentration	963 ng/mL
CS(=O)(=O)CCC#N	human, plasma	oral, 300 mg, single dose, fasted	MRT	30.5 h
c1cnc2ccc(Nc3nc(NC4CC4)c4nc[nH]c4n3)cc2c1	human, plasma	oral, 50 mg/m², patients	MRT(0-t)	6.4 h
CC(C)CN(C[C@@H](O)[C@H](Cc1ccccc1)NC(=O)O[C@H]1CO[C@H]2OCC[C@H]21)S(=O)(=O)c1ccc(N)cc1	BALB/c mouse, brain	intravenous, 2.5 mg/kg, 6 h	concentration	1.36 ng/g
O=C(O)C1CCN(c2ncc(-c3ccc4c(c3)OCCCO4)s2)CC1	male Swiss mouse, plasma	oral, 30 mg/kg, 4 h, single dose	concentration	3890 ng/mL
O=c1nc(N2CCN(CC3CCCCC3)CC2)sc2c([N+](=O)[O-])cc(C(F)(F)F)cc12	CD-1 mouse, plasma	intravenous, 10 mg/kg, 4 h	concentration	139 ng/mL
CC(C)Oc1cccc(-c2cnc(N3CCC(C(N)=O)CC3)s2)c1	male Swiss mouse, brain	oral, 30 mg/kg, 1 h, single dose	concentration	207 ng/g
CC(C)(O)c1ccccc1-c1ccc2[nH]c(/C=C/c3ccc(C(F)(F)F)cc3)nc2c1	male human, plasma	oral, 60 mg, single dose, fasted, healthy volunteers	MRT	91.4 h
CC(C)(C)c1ccc(O)c(CN(Cc2cc(C(C)(C)C)ccc2O)C2CCC(NC(N)=O)CC2)c1 (stereo not drawn)	male C57BL/6 mouse, brain	intraperitoneal, 25 mg/kg, single dose	half-life	10.1 h
